Results as given in ChEMBL document CHEMBL1137717, “Synthesis and in vitro antiproliferative activity of novel 1-benzhydrylpiperazine derivatives against human cancer cell lines” (Eur J Med Chem, 2009).

How the values were obtained:
HT-29 = assay: Cytotoxicity against human HT-29 cells assessed as cell survival at 100 uM after 24 hrs by MTT assay relative to control; format: functional; conditions: HT-29, 24 h, read-out: Survival
Outline: (§1)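 Cells grown in DMEM with 10% FCS (HT-29 in McCoy's with 10% FCS), seeded in 96-well plates, and grown 48 h before dosing. Exposed to 100 µM final compound (0.1% DMSO) for 24 h at 37 °C. MTT 1 mg/ml in medium was added for 4 h, formazan dissolved in DMSO, and A570 read. Survival is relative to the 0.1% DMSO control (100%); triplicate, mean ± SD.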

HeLa = assay: Cytotoxicity against human HeLa cells assessed as cell survival at 100 uM after 24 hrs by MTT assay relative to control; format: functional; conditions: read-out: Survival; outline: as §1
MCF7 = assay: Cytotoxicity against human MCF7 cells assessed as cell survival at 100 uM after 24 hrs by MTT assay relative to control; format: functional; conditions: MCF7, 24 h, read-out: Survival; outline: as §1
HepG2 = assay: Cytotoxicity against human HepG2 cells assessed as cell survival at 100 uM after 24 hrs by MTT assay relative to control; format: functional; conditions: HepG2, 24 h, read-out: Survival; outline: as §1
[1] = Cytotoxicity against human NF103 cells assessed as cell survival at 100 uM after 24 hrs by MTT assay relative to control; format: cell-based; conditions: read-out: Survival; outline: as §1

Q: Which results are given for `S=C(Nc1cccc(Cl)c1)N1CCN(C(c2ccccc2)c2ccccc2)CC1`?
A: viability at 100 µM (HT-29): 69.3%; viability at 100 µM (HeLa): 69.8%; viability at 100 µM (MCF7): 73.6%; viability at 100 µM (HepG2): 69.5%; viability at 24 h, 100 µM [1]: 56.8%

Q: Which results are given for `S=C(Nc1ccc(Cl)cc1)N1CCN(C(c2ccccc2)c2ccccc2)CC1`?
A: viability at 100 µM (HT-29): 73.8%; viability at 100 µM (HeLa): 73.9%; viability at 100 µM (MCF7): 66.9%; viability at 100 µM (HepG2): 66.2%; viability at 24 h, 100 µM [1]: 54.8%

Q: What does the source list for `Fc1ccc(NC(=S)N2CCN(C(c3ccccc3)c3ccccc3)CC2)cc1`?
A: viability at 100 µM (HT-29): 47.4%; viability at 100 µM (HeLa): 48.4%; viability at 100 µM (MCF7): 43.9%; viability at 100 µM (HepG2): 45.4%; viability at 24 h, 100 µM [1]: 52.7%

Q: Which viability at 100 µM (HT-29) does the source give for `O=C(N1CCCC1)N1CCN(C(c2ccccc2)c2ccccc2)CC1` here?
A: The viability at 100 µM was 70.2%.

Q: What about the viability at 100 µM (HeLa) of the same molecule?
A: The viability at 100 µM was 64.2%.

Q: What about the viability at 100 µM (MCF7) of the same molecule?
A: Its viability at 100 µM is 71.4%.

Q: What about the viability at 100 µM (HepG2) of the same molecule?
A: The viability at 100 µM was 66.2%.

Q: What about the viability at 24 h, 100 µM [1] of the same molecule?
A: The viability at 24 h, 100 µM was 54%.

Q: With `O=C(C1CC1)N1CCN(C(c2ccccc2)c2ccccc2)CC1` as the molecule, how does the viability at 100 µM (HT-29) read?
A: The viability at 100 µM was 72%.

Q: And the viability at 100 µM (HeLa)?
A: The viability at 100 µM was 70.3%.

Q: What about the viability at 100 µM (MCF7) of the same molecule?
A: Its viability at 100 µM is 61%.

Q: And the viability at 100 µM (HepG2)?
A: Its viability at 100 µM is 62.9%.

Q: And the viability at 24 h, 100 µM [1]?
A: Its viability at 24 h, 100 µM is 55.1%.

Q: For `O=S(=O)(c1ccccc1)N1CCN(C(c2ccccc2)c2ccccc2)CC1`, which viability at 100 µM (HT-29) is on record?
A: The viability at 100 µM was 69.3%.

Q: And the viability at 100 µM (HeLa)?
A: Its viability at 100 µM is 61.9%.

Q: What about the viability at 100 µM (MCF7) of the same molecule?
A: Its viability at 100 µM is 68.1%.

Q: And the viability at 100 µM (HepG2)?
A: The viability at 100 µM was 66.2%.

Q: And the viability at 24 h, 100 µM [1]?
A: Its viability at 24 h, 100 µM is 57.4%.

Q: Which viability at 100 µM (HT-29) does the source give for `O=S(=O)(CC(F)(F)F)N1CCN(C(c2ccccc2)c2ccccc2)CC1` here?
A: The viability at 100 µM was 43.6%.

Q: What about the viability at 100 µM (HeLa) of the same molecule?
A: The viability at 100 µM was 47.7%.

Q: And the viability at 100 µM (MCF7)?
A: The viability at 100 µM was 41.1%.

Q: What about the viability at 100 µM (HepG2) of the same molecule?
A: The viability at 100 µM was 47.8%.

Q: And the viability at 24 h, 100 µM [1]?
A: Its viability at 24 h, 100 µM is 54.9%.

Q: Which results are given for `O=C(N1CCOCC1)N1CCN(C(c2ccccc2)c2ccccc2)CC1`?
A: viability at 100 µM (HT-29): 63.4%; viability at 100 µM (HeLa): 53.9%; viability at 100 µM (MCF7): 68.7%; viability at 100 µM (HepG2): 61.9%; viability at 24 h, 100 µM [1]: 56.1%

Q: For `COc1ccccc1NC(=S)N1CCN(C(c2ccccc2)c2ccccc2)CC1`, which viability at 100 µM (HT-29) is on record?
A: Its viability at 100 µM is 62.1%.

Q: What about the viability at 100 µM (HeLa) of the same molecule?
A: Its viability at 100 µM is 56.8%.

Q: And the viability at 100 µM (MCF7)?
A: The viability at 100 µM was 54.5%.

Q: What about the viability at 100 µM (HepG2) of the same molecule?
A: Its viability at 100 µM is 61%.

Q: And the viability at 24 h, 100 µM [1]?
A: The viability at 24 h, 100 µM was 59.7%.

Q: Which results are given for `COc1cccc(NC(=S)N2CCN(C(c3ccccc3)c3ccccc3)CC2)c1`?
A: viability at 100 µM (HT-29): 64.8%; viability at 100 µM (HeLa): 72.8%; viability at 100 µM (MCF7): 58.7%; viability at 100 µM (HepG2): 64.5%; viability at 24 h, 100 µM [1]: 57.8%

Q: For `S=C(Nc1ccc(Cl)cc1Cl)N1CCN(C(c2ccccc2)c2ccccc2)CC1`, which viability at 100 µM (HT-29) is on record?
A: Its viability at 100 µM is 68.2%.

Q: What about the viability at 100 µM (HeLa) of the same molecule?
A: The viability at 100 µM was 45.5%.

Q: What about the viability at 100 µM (MCF7) of the same molecule?
A: Its viability at 100 µM is 45.6%.

Q: What about the viability at 100 µM (HepG2) of the same molecule?
A: Its viability at 100 µM is 59.2%.

Q: And the viability at 24 h, 100 µM [1]?
A: Its viability at 24 h, 100 µM is 53.5%.

Q: What does the source list for `CC1(C)C2CCC1(CS(=O)(=O)N1CCN(C(c3ccccc3)c3ccccc3)CC1)C(=O)C2` (stereo not given)?
A: viability at 100 µM (HT-29): 79.2%; viability at 100 µM (HeLa): 65.2%; viability at 100 µM (MCF7): 61.7%; viability at 100 µM (HepG2): 72.6%; viability at 24 h, 100 µM [1]: 60.4%

Q: Which viability at 100 µM (HT-29) does the source give for `COc1ccc(NC(=S)N2CCN(C(c3ccccc3)c3ccccc3)CC2)cc1` here?
A: Its viability at 100 µM is 55.6%.

Q: And the viability at 100 µM (HeLa)?
A: Its viability at 100 µM is 66%.

Q: And the viability at 100 µM (MCF7)?
A: Its viability at 100 µM is 63.7%.

Q: What about the viability at 100 µM (HepG2) of the same molecule?
A: The viability at 100 µM was 48.8%.

Q: What about the viability at 24 h, 100 µM [1] of the same molecule?
A: Its viability at 24 h, 100 µM is 55.9%.

Q: Which results are given for `S=C(Nc1ccccc1Cl)N1CCN(C(c2ccccc2)c2ccccc2)CC1`?
A: viability at 100 µM (HT-29): 70.8%; viability at 100 µM (HeLa): 63.1%; viability at 100 µM (MCF7): 69.8%; viability at 100 µM (HepG2): 71.8%; viability at 24 h, 100 µM [1]: 59.1%

Q: Which viability at 100 µM (HT-29) does the source give for `O=C(c1ccno1)N1CCN(C(c2ccccc2)c2ccccc2)CC1` here?
A: The viability at 100 µM was 47.5%.

Q: And the viability at 100 µM (HeLa)?
A: Its viability at 100 µM is 46.8%.

Q: What about the viability at 100 µM (MCF7) of the same molecule?
A: The viability at 100 µM was 44.2%.

Q: And the viability at 100 µM (HepG2)?
A: Its viability at 100 µM is 46.1%.

Q: What about the viability at 24 h, 100 µM [1] of the same molecule?
A: Its viability at 24 h, 100 µM is 58.6%.

Q: Which viability at 100 µM (HT-29) does the source give for `O=S(=O)(c1ccc(Cl)cc1F)N1CCN(C(c2ccccc2)c2ccccc2)CC1` here?
A: The viability at 100 µM was 76.3%.

Q: And the viability at 100 µM (HeLa)?
A: The viability at 100 µM was 61.9%.

Q: What about the viability at 100 µM (MCF7) of the same molecule?
A: Its viability at 100 µM is 64%.

Q: And the viability at 100 µM (HepG2)?
A: The viability at 100 µM was 70.1%.

Q: What about the viability at 24 h, 100 µM [1] of the same molecule?
A: The viability at 24 h, 100 µM was 61%.
